The test system of test [1] is Fusarium oxysporum. The test can be described thus: Antifungal activity against Fusarium oxysporum at 50 ug/ml by poison plate technique. Format: functional. The method, boiled down: (§1)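 Poison plate method. Compound in PDA at 50 µg/mL final. Fungi precultured on PDA at 27 ± 1 °C for 4 days, then a ~4 mm mycelial disc was placed in the plate centre and incubated at 27 ± 1 °C for 5 days. Acetone in sterile water was the blank and hymexazol the positive control. Three replicates. Colony diameter was measured and I(%) = [(C − T)/(C − 0.4)] × 100.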

The subject of test [2] is Fusarium graminearum. Put plainly: Antifungal activity against Gibberella zeae at 50 ug/ml by poison plate technique. Format: functional. Summed up: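 Poison-plate (mycelial growth rate) test at a single final concentration in PDA. Fungus was pre-grown 4 days at 27±1 °C, and a 4 mm mycelial plug was placed at the plate centre and incubated 5 days at 27±1 °C. Acetone in sterile water was the untreated control. Triplicate plates were used; inhibition % = (C−T)/(C−0.4)×100 from colony diameters.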

Test [3] deals with Cytospora. Put plainly: Antifungal activity against Cytospora mandshurica at 50 ug/ml by poison plate technique. Type of test: functional. The method, boiled down: as §1
For test [4], the system named is Sclerotinia sclerotiorum. Put plainly: Change in mycelial soluble protein content in Sclerotinia sclerotiorum after 24 hrs. Format: functional. Summed up: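 Soluble protein was measured in extracts of S. sclerotiorum cultured 15 days in shaken Czapek broth at 27 °C, treated at 100 and harvested at 24 h. Dried mycelium was ground in 0.05 mol/L Tris–HCl pH 7.5 and centrifuged; absorbance was read at 595 nm with buffer blank. Three repetitions.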

A further test concerns Thanatephorus cucumeris. Put plainly: Antifungal activity against Thanatephorus cucumeris by poison plate technique. Format: functional, organism-based. Summed up:
(§2)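 Poison-plate assay on PDA against nine plant-pathogenic fungi at 100, 50, 25, 12.5 and 6.25 in the medium. Cultures were grown 4 days at 27±1 °C, and 4 mm mycelial plugs were placed centrally on plates and incubated 5 days at 27±1 °C. Acetone in sterile water was the blank. Inhibition % = (C−T)/(C−0.4)×100 from colony diameters. EC50 was obtained by probit analysis, averaged from at least three separate analyses.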

The test system of test [5] is Sclerotinia sclerotiorum. The test can be described thus: Antifungal activity against Sclerotinia sclerotiorum by poison plate technique. Type of test: functional, organism-based. Summed up:
as §2

The test system of test [6] is Sclerotinia sclerotiorum. The test can be described thus: Effect on sporule germination in Sclerotinia sclerotiorum assessed as germination ratio at 80 ug/ml. Type of test: functional. The method, boiled down: (§3)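 Compound was mixed into PDA at 0, 20, 40, 60, 80 and 100 µg/mL, and 0.5 mL spore suspension was spread per plate. Plates were incubated at 27 °C and checked every 2 h after 24 h. Germination was scored when control germination exceeded 90%, in three fields per dish, with three replicates. GR% = 100 × G/S.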

The subject of test [7] is Sclerotinia sclerotiorum. The test can be described thus: Effect on sporule germination in Sclerotinia sclerotiorum assessed as germination ratio at 100 ug/ml. Type of test: functional. The method, boiled down: as §3
Test [8] concerns Sclerotinia sclerotiorum. Put plainly: Change in mycelial reducing sugar level in Sclerotinia sclerotiorum after 24 hrs relative to hymexazol. Format: functional. More on the design: scale not given: the % may be the effect or the level left. Summed up:
(§4)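 S. sclerotiorum was grown from six 4 mm discs in 90 mL Czapek medium, shaken at 140 rpm and 27 °C for 15 days. Compound was then added at 100 µg/mL. Mycelium was harvested at 0.5–24 h, ground in 0.05 mol/L Tris–HCl pH 7.5 and centrifuged at 15,000g, 4 °C, for 30 min. Three repetitions. Supernatant read-outs: reducing sugar by DNS at 540 nm against glucose; chitosan (D-GlcNAc) by K2B4O7/DMAB at 544 nm; pyruvate by DNPH/NaOH at 520 nm; protein at 595 nm. Tris–HCl blank.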

Test [9] has as its system Fusarium oxysporum. Put plainly: Antifungal activity against Fusarium oxysporum by poison plate technique. Format: functional, organism-based. Summed up: (§5)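 Poison plate mycelial growth assay on PDA at 100, 50, 25, 12.5 and 6.25 µg/mL. Mycelial discs were grown at 27 ± 1 °C for 5 days and radial colony growth was measured. EC50 was estimated by probit analysis and averaged from at least three separate analyses.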

The test system of test [10] is Sclerotinia sclerotiorum. Put plainly: Change in mycelial chitosan content in Sclerotinia sclerotiorum after 6 hrs. Format: functional. Summed up: as §4
Test [11] relates to Sclerotinia sclerotiorum. The test can be described thus: Change in mycelial pyruvate content in Sclerotinia sclerotiorum after 24 hrs. Format: functional. The method, boiled down: as §4
The test system of test [12] is Fusarium graminearum. The test can be described thus: Antifungal activity against Gibberella zeae by poison plate technique. Format: functional, organism-based. Summed up:
as §2

Test [13] has as its system Sclerotinia sclerotiorum. The test can be described thus: Effect on membrane permeability of Sclerotinia sclerotiorum at 100 ug/ml after 240 mins relative to control. Type of test: functional, organism-based. Summed up: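 Washed S. sclerotiorum mycelium (1 g) was placed in tubes with the compound. Conductivity was read over time from 0 to 360 min, then after boiling and cooling. Relative permeability P% = (J1−J0)/(J2−J0)×100.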

The test system of test [14] is Colletotrichum gloeosporioides. Put plainly: Antifungal activity against Colletotrichum gloeosporioides by poison plate technique. Type of test: functional, organism-based. Summed up: as §2
The subject of test [15] is Sclerotinia sclerotiorum. Put plainly: Change in mycelial reducing sugar level in Sclerotinia sclerotiorum after 24 hrs. Type of test: functional. Summed up:
as §4

For test [16], the system named is Sclerotinia sclerotiorum. The test can be described thus: Change in mycelial soluble protein content in Sclerotinia sclerotiorum after 0.5 hr relative to control. Type of test: functional. Summed up: as §4
The subject of the next test is Botrytis cinerea. Put plainly: Antifungal activity against Botrytis cinerea by poison plate technique. Format: functional, organism-based. The method, boiled down:
as §2

Test [17] relates to Cytospora. The test can be described thus: Antifungal activity against Cytospora mandshurica by poison plate technique. Type of test: functional. The method, boiled down: as §2
Test [18] has as its system Sclerotinia sclerotiorum. Put plainly: Change in mycelial chitinase activity in Sclerotinia sclerotiorum assessed as N-acetyl-glucosamine level after 24 hrs. Summed up: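 Mycelial extract came from S. sclerotiorum grown 15 days in shaken Czapek broth at 27 °C, dosed at 100 and harvested at 24 h, in Tris–HCl pH 7.5. Extract was incubated with colloidal chitin 1 h at 37 °C, boiled and centrifuged. Released GlcNAc was read with 0.8 M K2B4O7, boiling, 1% DMAB, 20 min at 36 °C, A544. The blank was boiled before incubation.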

For test [19], the system named is Sclerotinia sclerotiorum. The test can be described thus: Change in mycelial N-acetyl-glucosamine content in Sclerotinia sclerotiorum after 24 hrs. Type of test: functional. The method, boiled down: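 S. sclerotiorum was grown 15 days in Czapek broth shaken at 140 rpm and 27 °C, then dosed at 100 and sampled at 24 h. Dried mycelium (1.0 g) was ground in 0.05 mol/L Tris–HCl pH 7.5 and centrifuged at 15,000g, 4 °C. Supernatant with K2B4O7 was boiled 3 min, then 1% DMAB was added, 20 min at 36 °C, A544. Three repetitions.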

The test system of test [20] is Sclerotinia sclerotiorum. Put plainly: Change in mycelial reducing sugar level in Sclerotinia sclerotiorum upto 3 hrs relative to control. Type of test: functional. Also on record: scale not given: the % may be the effect or the level left. Summed up: as §4
Another test relates to Phytophthora infestans. The test can be described thus: Antifungal activity against Phytophthora infestans by poison plate technique. Type of test: functional, organism-based. Summed up:
as §2

For a further test, the system named is Rhizoctonia solani. Put plainly: Antifungal activity against Rhizoctonia solani by poison plate technique. Type of test: functional, organism-based. The method, boiled down: as §5

Values after ≈ are worked out from the molar mass of the structure shown.

For the compound `COc1cccc(C[S+]([O-])c2nnc(-c3cc(OC)c(OC)c(OC)c3)o2)c1` (stereo not given), the inhibition (in general, the relative decrease from the control value, in per cent) at 50 µg/mL was 30.5% in the test on Fusarium oxysporum [1], 37.7% in the test with Fusarium graminearum [2] and 25.7% in the test with Cytospora [3].
The matching figures for `COc1cc(-c2nnc([S+]([O-])Cc3cccc(F)c3)s2)cc(OC)c1OC` (stereo not given): 11.7%, 14.9% and 12%.
Take `COc1cc(-c2nnc([S+]([O-])Cc3ccccc3)o2)cc(OC)c1OC` (stereo not given): the Activity was found to be 0.69 mg/mL with Sclerotinia sclerotiorum [4]; 12.6% with Sclerotinia sclerotiorum [6]; 5.4% in the test on Sclerotinia sclerotiorum [7]; 8.8% in the test with Sclerotinia sclerotiorum [8]; 0.12 mg/mL in the test with Sclerotinia sclerotiorum [10]; 0.19 mg/mL in the test on Sclerotinia sclerotiorum [11]. Moreover, the Activity came to 0.37 mg/mL with Sclerotinia sclerotiorum [15]; 43% in the test with Sclerotinia sclerotiorum [16]; 0.125 mg/mL in the test with Sclerotinia sclerotiorum [18]; 0.12 mg/mL with Sclerotinia sclerotiorum [19]; 13.3% in the test with Sclerotinia sclerotiorum [20]. Further, the concentration for a half-maximal effect (EC50) (commonly the concentration needed to bring the measured effect to its halfway point) in the test with Thanatephorus cucumeris worked out at 23.4 µg/mL (≈ 62.6 µM); in the test on Sclerotinia sclerotiorum [5] it was 19.9 µg/mL (≈ 53.2 µM); with Fusarium oxysporum [9] it was 58.5 µg/mL (≈ 156 µM); with Fusarium graminearum [12], 28.8 µg/mL (≈ 77 µM); in test [14], 39.4 µg/mL (≈ 105 µM); in the test with Botrytis cinerea, 21.6 µg/mL (≈ 57.8 µM). In addition, the EC50 amounted to 64 µg/mL (≈ 171 µM) in the test on Cytospora [17], 33.1 µg/mL (≈ 88.4 µM) in the test on Phytophthora infestans and 44.7 µg/mL (≈ 119 µM) with Rhizoctonia solani. Also, the inhibition at 50 µg/mL was 52.3% in the test on Fusarium oxysporum [1], 53.3% in the test on Fusarium graminearum [2] and 56.1% with Cytospora [3]. The compound also displayed a permeability in the test with Sclerotinia sclerotiorum [13] of 26.7%.
As for `Cc1cc(O)no1` [HYMEXAZOL], the Activity in the test on Sclerotinia sclerotiorum [4] was determined as 0.91 mg/mL; in the test on Sclerotinia sclerotiorum [18], 0.124 mg/mL; with Sclerotinia sclerotiorum [19], 0.13 mg/mL. Also, the EC50 in the test with Thanatephorus cucumeris turned out to be 40.4 µg/mL (≈ 408 µM); in the test with Sclerotinia sclerotiorum [5] it was 4.63 µg/mL (≈ 46.7 µM); in the test with Fusarium graminearum [12], 26.4 µg/mL (≈ 266 µM); in test [14], 15.8 µg/mL (≈ 159 µM); in the test with Botrytis cinerea, 5.12 µg/mL (≈ 51.7 µM); in the test with Cytospora [17], 21.4 µg/mL (≈ 216 µM). Besides, it took 25.1 µg/mL (≈ 253 µM) to reach a half-maximal effect in the test on Phytophthora infestans (EC50). Further, the inhibition at 50 µg/mL in the test on Fusarium oxysporum [1] is 52.1%; in the test with Fusarium graminearum [2], 53.7%; in the test with Cytospora [3], 52%. The permeability in the test with Sclerotinia sclerotiorum [13] came out at 24.6%.
Consider `COc1cc(-c2nnc([S+]([O-])Cc3cccc(F)c3)o2)cc(OC)c1OC` (stereo not given), for which the inhibition at 50 µg/mL is -0.88% with Fusarium oxysporum [1], 7.29% with Fusarium graminearum [2] and -0.31% in the test on Cytospora [3].
With `COc1ccccc1C[S+]([O-])c1nnc(-c2cc(OC)c(OC)c(OC)c2)o1` (stereo not given), the values for the inhibition at 50 µg/mL in the test on Fusarium oxysporum [1], in the test with Fusarium graminearum [2] and with Cytospora [3] were 32.3%, 29.9% and 18.2%, respectively.
For `COc1cc(-c2nnc([S+]([O-])Cc3ccccc3F)o2)cc(OC)c1OC` (stereo not given), in that order: 4.4%, 11.3% and 2.82%.
In the case of `CCOC(=O)C[S+]([O-])c1nnc(-c2cc(OC)c(OC)c(OC)c2)s1` (stereo not given), the inhibition at 50 µg/mL came to 4.58% in the test on Fusarium oxysporum [1], 34.8% in the test on Fusarium graminearum [2] and 8.42% in the test on Cytospora [3].
The matching figures for `COc1cc(-c2nnc([S+]([O-])Cc3ccccc3Cl)o2)cc(OC)c1OC` (stereo not given): 7.04%, 7.79% and -0.33%.
The matching figures for `COc1cccc(C[S+]([O-])c2nnc(-c3cc(OC)c(OC)c(OC)c3)s2)c1` (stereo not given): 8.65%, 8.29% and 11%.
The matching figures for `COc1cc(-c2nnc([S+]([O-])Cc3ccc(Cl)nc3)o2)cc(OC)c1OC` (stereo not given): 14.9%, 31.9% and 11.9%.
Regarding `CCOCC[S+]([O-])c1nnc(-c2cc(OC)c(OC)c(OC)c2)s1` (stereo not given), the inhibition at 50 µg/mL in the test with Fusarium oxysporum [1] is 8.14%; with Fusarium graminearum [2], 16.8%; in the test on Cytospora [3], 16.1%.
For `CCOC(=O)C[S+]([O-])c1nnc(-c2cc(OC)c(OC)c(OC)c2)o1` (stereo not given), in that order: 1.47%, 18.1% and 6.9%.
The matching figures for `COc1cc(-c2nnc([S+]([O-])Cc3ccc(F)cc3)s2)cc(OC)c1OC` (stereo not given): 2.54%, 6.4% and 3.83%.
For `COc1cc(-c2nnc([S+]([O-])Cc3cccc([N+](=O)[O-])c3)s2)cc(OC)c1OC` (stereo not given), the inhibition at 50 µg/mL amounted to 3.31% with Fusarium oxysporum [1], 5.45% with Fusarium graminearum [2] and 6.63% in the test on Cytospora [3].
The matching figures for `COc1cc(-c2nnc([S+]([O-])Cc3ccccc3)s2)cc(OC)c1OC` (stereo not given): 15.5%, 26.9% and 16%.

For the origin of these results see ChEMBL document CHEMBL1144737, “Synthesis and antifungal activity of novel sulfoxide derivatives containing trimethoxyphenyl substituted 1,3,4-thiadiazole and 1,3,4-oxadiazole moiety” (Bioorg Med Chem, 2008).
